Key:
[1] = target: Ribosomal protein S6 kinase alpha-1 (Homo sapiens) (UniProt Q15418); experiment: Binding affinity to wild-type human partial length N-terminal RSK1 Kinase domain 1 (M1 to E388 residues) expressed in bacterial expression system assessed as residual binding level at 1 uM by Kinomescan method relative to control
[2] = target: Hormonally up-regulated neu tumor-associated kinase (Homo sapiens) (UniProt P57058); experiment: Binding affinity to wild-type human partial length HUNK (A31 to K354 residues) expressed in bacterial expression system assessed as residual binding level at 1 uM by Kinomescan method relative to control
[3] = target: Mitogen-activated protein kinase kinase kinase 1 (Homo sapiens) (UniProt Q13233); experiment: Binding affinity to wild-type human partial length MAP3K1 (L1202 to W1512 residues) expressed in mammalian expression system assessed as residual binding level at 1 uM by Kinomescan method relative to control
[4] = target: Non-receptor tyrosine-protein kinase TYK2 (Homo sapiens) (UniProt P29597); experiment: Binding affinity to wild-type human partial length TYK2 JH1 catalytic domain (V877 to C1187 residues) expressed in mammalian expression system assessed as residual binding level at 1 uM by Kinomescan method relative to control
[5] = target: Dual specificity tyrosine-phosphorylation-regulated kinase 1B (Homo sapiens) (UniProt Q9Y463); experiment: Binding affinity to wild-type human full length DYRK1B (M1 to S629 residues) expressed in bacterial expression system assessed as residual binding level at 1 uM by Kinomescan method relative to control
[6] = target: Myosin light chain kinase, smooth muscle (Homo sapiens) (UniProt Q15746); experiment: Binding affinity to wild-type human full length MYLK (M854 to E1845 residues) expressed in mammalian expression system assessed as residual binding level at 1 uM by Kinomescan method relative to control
Method in brief: (§1)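 Single-point kinome-wide KINOMEscan binding panel, test compound at 1 μM, run by the provider's standard protocol.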

[7] = target: Phosphatidylinositol 3-kinase catalytic subunit type 3 (Homo sapiens) (UniProt Q8NEB9); experiment: Binding affinity to wild-type human partial length VPS34 (S282 to H879 residues) expressed in mammalian expression system assessed as residual binding level at 1 uM by Kinomescan method relative to control
[8] = target: Serine/threonine-protein kinase SIK1 (Homo sapiens) (UniProt P57059); experiment: Binding affinity to wild-type human partial length SIK (M1 to Y304 residues) expressed in bacterial expression system assessed as residual binding level at 1 uM by Kinomescan method relative to control
[9] = target: Ribosomal protein S6 kinase alpha-4 (Homo sapiens) (UniProt O75676); experiment: Binding affinity to wild-type human partial length C-terminal RPS6KA4 kinase domain 2 (M375 to T705 residues) expressed in mammalian expression system assessed as residual binding level at 1 uM by Kinomescan method relative to control
[10] = Drug uptake in mouse plasma at 10 mg/kg, po after 2 hrs; assay type: ADME, organism-based
[11] = target: Serine/threonine-protein kinase WNK1 (Homo sapiens) (UniProt Q9H4A3); experiment: Binding affinity to wild-type human partial length WNK1 (Q194 to A490 residues) expressed in mammalian expression system assessed as residual binding level at 1 uM by Kinomescan method relative to control
[12] = target: Serine/threonine-protein kinase PLK2 (Homo sapiens) (UniProt Q9NYY3); experiment: Binding affinity to wild-type human partial length PLK2 (H58 to F354 residues) expressed in mammalian expression system assessed as residual binding level at 1 uM by Kinomescan method relative to control
Activated CDC42 kinase 1 = Activated CDC42 kinase 1 (Homo sapiens, UniProt Q07912); experiment: Inhibition of recombinant GST-tagged human TNK2 catalytic/cytoplasmic domain (110 to 476 residues) expressed in baculovirus expression system by LanthaScreen assay
[13] = target: Serine/threonine-protein kinase N2 (Homo sapiens) (UniProt Q16513); experiment: Binding affinity to wild-type human partial length PKN2 (E634 to C984 residues) expressed in bacterial expression system assessed as residual binding level at 1 uM by Kinomescan method relative to control
[14] = target: Protein kinase C eta type (Homo sapiens) (UniProt P24723); experiment: Binding affinity to wild-type human partial length PRKCH (S324 to P683 residues) expressed in bacterial expression system assessed as residual binding level at 1 uM by Kinomescan method relative to control
[15] = tested on: Mycobacterium tuberculosis; experiment: Binding affinity to wild-type Mycobacterium tuberculosis partial length PKNB (M1 to G279 residues) expressed in mammalian expression system assessed as residual binding level at 1 uM by Kinomescan method relative to control
Method in brief: (§2)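 Kinome-wide selectivity panel run by the KINOMEscan method, with the test compound at a single concentration of 1 μM. Wild-type and mutant kinases were profiled in the same screen.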

[16] = target: Serine/threonine-protein kinase Nek9 (Homo sapiens) (UniProt Q8TD19); experiment: Binding affinity to wild-type human partial length NEK9 (P32 to R328 residues) expressed in bacterial expression system assessed as residual binding level at 1 uM by Kinomescan method relative to control
[17] = target: Cyclin-dependent kinase 8 (Homo sapiens) (UniProt P49336); experiment: Binding affinity to wild-type human partial length CDK8 (M1 to T360 residues) expressed in bacterial expression system assessed as residual binding level at 1 uM by Kinomescan method relative to control
[18] = target: Cyclin-dependent kinase 4 (Homo sapiens) (UniProt P11802); experiment: Binding affinity to wild-type human full length CDK4 (M1 to E303 residues) expressed in mammalian expression system assessed as residual binding level at 1 uM by Kinomescan method relative to control
[19] = target: Serine/threonine-protein kinase 36 (Homo sapiens) (UniProt Q9NRP7); experiment: Binding affinity to wild-type human partial length STK36 (M1 to T271 residues) expressed in bacterial expression system assessed as residual binding level at 1 uM by Kinomescan method relative to control
[20] = target: SRSF protein kinase 2 (Homo sapiens) (UniProt P78362); experiment: Binding affinity to wild-type human full length SRPK2 (M1 to S686 residues) expressed in bacterial expression system assessed as residual binding level at 1 uM by Kinomescan method relative to control; method in brief: as §1
[21] = target: Receptor-interacting serine/threonine-protein kinase 4 (Homo sapiens) (UniProt P57078); experiment: Binding affinity to wild-type human partial length RIPK4 (M1 to V303 residues) expressed in mammalian expression system assessed as residual binding level at 1 uM by Kinomescan method relative to control
[22] = tested on: Epidermal growth factor receptor (Homo sapiens), P00533 [UNDEFINED MUTATION]; experiment: Binding affinity to human partial length EGFR L747-T751del/Sins mutant expressed in bacterial expression system assessed as residual binding level at 1 uM by Kinomescan method relative to control; method in brief: as §2
[23] = target: Mitogen-activated protein kinase 7 (Homo sapiens) (UniProt Q13164); experiment: Binding affinity to wild-type human partial length ERK5 (M1 to A409 residues) expressed in bacterial expression system assessed as residual binding level at 1 uM by Kinomescan method relative to control

Sequence of SRSF protein kinase 2 (Homo sapiens) (P78362 whole entry, looked up, the tested form may be a part): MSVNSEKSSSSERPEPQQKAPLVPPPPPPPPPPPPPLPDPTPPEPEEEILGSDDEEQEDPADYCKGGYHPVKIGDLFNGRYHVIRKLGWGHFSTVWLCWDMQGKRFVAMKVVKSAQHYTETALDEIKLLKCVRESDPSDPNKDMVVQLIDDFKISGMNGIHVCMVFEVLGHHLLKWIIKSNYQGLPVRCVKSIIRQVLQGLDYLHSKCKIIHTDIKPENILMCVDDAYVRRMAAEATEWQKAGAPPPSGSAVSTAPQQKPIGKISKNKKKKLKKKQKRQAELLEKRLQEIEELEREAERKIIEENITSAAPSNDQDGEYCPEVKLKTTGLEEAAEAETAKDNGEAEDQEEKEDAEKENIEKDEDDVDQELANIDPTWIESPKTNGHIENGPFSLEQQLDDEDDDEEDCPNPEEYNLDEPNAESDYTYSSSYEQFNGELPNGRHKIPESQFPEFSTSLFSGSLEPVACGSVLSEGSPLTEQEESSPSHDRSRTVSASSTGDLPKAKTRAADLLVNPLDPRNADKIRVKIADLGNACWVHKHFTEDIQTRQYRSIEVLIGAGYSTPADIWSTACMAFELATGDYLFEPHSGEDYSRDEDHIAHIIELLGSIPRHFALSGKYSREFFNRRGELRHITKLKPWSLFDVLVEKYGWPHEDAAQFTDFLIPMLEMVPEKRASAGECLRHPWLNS
Sequence of Non-receptor tyrosine-protein kinase TYK2 (Homo sapiens) (P29597 whole entry, the tested form may be a part): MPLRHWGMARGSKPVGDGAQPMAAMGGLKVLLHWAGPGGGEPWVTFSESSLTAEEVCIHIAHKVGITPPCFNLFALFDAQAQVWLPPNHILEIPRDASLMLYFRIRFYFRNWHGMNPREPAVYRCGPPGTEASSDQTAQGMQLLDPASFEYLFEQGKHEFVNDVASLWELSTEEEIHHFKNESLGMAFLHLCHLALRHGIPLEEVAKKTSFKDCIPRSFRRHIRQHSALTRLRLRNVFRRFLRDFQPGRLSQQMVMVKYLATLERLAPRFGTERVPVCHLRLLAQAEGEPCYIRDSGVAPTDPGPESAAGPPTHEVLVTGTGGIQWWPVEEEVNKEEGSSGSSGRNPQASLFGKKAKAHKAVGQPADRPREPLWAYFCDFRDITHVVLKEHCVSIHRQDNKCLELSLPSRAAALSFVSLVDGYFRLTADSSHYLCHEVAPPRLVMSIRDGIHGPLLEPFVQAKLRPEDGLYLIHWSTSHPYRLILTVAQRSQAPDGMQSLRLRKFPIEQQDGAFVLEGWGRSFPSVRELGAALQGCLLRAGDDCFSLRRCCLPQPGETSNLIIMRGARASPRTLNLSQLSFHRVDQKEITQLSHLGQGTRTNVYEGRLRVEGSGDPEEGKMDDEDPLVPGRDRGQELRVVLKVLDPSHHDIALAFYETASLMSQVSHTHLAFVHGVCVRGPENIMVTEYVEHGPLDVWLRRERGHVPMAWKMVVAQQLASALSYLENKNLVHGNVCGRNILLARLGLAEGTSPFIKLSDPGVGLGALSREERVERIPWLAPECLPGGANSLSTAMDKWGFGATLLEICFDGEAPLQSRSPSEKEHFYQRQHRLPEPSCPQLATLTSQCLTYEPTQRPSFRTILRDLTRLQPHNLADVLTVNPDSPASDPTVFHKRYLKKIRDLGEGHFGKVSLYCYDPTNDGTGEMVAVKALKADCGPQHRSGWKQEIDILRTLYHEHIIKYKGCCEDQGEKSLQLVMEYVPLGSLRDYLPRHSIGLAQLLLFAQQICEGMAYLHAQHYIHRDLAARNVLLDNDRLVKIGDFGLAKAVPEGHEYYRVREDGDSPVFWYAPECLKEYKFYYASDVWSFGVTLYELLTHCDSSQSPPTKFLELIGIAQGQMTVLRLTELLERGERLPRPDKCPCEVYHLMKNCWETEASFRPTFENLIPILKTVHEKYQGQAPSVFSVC
Sequence of Cyclin-dependent kinase 4 (Homo sapiens) (P11802 whole entry, the tested form may be a part): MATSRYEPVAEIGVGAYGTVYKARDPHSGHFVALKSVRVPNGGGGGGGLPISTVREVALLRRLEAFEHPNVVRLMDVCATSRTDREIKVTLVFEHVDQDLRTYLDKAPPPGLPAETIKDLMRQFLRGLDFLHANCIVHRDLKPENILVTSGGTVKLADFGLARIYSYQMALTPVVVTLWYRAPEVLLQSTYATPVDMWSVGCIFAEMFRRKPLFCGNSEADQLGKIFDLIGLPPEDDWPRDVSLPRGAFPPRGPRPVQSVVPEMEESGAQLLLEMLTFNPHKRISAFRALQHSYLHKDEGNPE
Sequence of Ribosomal protein S6 kinase alpha-1 (Homo sapiens) (Q15418 whole entry, the tested form may be a part): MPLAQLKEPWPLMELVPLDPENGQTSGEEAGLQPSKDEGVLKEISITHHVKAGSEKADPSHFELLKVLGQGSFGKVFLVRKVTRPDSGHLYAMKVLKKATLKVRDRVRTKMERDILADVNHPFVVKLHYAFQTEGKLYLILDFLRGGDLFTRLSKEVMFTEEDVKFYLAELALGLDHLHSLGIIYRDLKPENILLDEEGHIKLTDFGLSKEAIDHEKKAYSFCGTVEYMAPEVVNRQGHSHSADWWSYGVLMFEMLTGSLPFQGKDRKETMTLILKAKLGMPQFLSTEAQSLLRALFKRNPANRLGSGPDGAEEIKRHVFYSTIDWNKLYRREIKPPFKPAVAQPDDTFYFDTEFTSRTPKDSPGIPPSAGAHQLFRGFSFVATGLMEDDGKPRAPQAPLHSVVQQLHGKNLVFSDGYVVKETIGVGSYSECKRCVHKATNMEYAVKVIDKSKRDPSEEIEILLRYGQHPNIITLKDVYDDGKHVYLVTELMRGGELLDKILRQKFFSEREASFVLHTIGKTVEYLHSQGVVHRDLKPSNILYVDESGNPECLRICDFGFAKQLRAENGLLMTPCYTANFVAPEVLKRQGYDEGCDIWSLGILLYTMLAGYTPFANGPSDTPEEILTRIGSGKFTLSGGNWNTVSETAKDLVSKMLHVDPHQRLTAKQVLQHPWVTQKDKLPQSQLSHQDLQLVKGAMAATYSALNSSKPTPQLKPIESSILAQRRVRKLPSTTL
Sequence of Serine/threonine-protein kinase Nek9 (Homo sapiens) (Q8TD19 whole entry, the tested form may be a part): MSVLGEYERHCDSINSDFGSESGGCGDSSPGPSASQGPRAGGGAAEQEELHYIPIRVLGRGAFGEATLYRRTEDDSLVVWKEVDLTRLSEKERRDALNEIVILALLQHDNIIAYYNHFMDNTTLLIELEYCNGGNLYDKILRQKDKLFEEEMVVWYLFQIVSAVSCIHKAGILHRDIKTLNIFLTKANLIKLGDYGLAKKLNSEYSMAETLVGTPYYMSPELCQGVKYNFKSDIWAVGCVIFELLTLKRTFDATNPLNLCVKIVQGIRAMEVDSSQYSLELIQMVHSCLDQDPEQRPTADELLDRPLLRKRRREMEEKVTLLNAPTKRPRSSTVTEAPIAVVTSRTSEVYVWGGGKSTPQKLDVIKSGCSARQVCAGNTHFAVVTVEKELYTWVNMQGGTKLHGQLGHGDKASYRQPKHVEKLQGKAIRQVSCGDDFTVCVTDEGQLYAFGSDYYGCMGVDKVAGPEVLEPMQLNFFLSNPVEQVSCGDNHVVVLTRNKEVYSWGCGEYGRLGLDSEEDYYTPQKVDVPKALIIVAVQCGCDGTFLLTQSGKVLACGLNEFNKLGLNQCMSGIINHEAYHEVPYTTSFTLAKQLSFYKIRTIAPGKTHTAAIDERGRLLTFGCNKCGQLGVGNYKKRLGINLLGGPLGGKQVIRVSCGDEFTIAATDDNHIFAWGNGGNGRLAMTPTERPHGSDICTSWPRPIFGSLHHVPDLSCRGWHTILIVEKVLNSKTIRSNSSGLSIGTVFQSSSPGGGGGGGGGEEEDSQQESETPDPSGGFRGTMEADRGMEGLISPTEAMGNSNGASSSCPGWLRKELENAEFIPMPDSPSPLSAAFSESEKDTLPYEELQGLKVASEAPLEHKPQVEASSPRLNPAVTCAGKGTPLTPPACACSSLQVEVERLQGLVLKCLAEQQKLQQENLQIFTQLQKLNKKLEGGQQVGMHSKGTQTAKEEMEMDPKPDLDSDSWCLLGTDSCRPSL
Sequence of Hormonally up-regulated neu tumor-associated kinase (Homo sapiens) (P57058 whole entry, the tested form may be a part): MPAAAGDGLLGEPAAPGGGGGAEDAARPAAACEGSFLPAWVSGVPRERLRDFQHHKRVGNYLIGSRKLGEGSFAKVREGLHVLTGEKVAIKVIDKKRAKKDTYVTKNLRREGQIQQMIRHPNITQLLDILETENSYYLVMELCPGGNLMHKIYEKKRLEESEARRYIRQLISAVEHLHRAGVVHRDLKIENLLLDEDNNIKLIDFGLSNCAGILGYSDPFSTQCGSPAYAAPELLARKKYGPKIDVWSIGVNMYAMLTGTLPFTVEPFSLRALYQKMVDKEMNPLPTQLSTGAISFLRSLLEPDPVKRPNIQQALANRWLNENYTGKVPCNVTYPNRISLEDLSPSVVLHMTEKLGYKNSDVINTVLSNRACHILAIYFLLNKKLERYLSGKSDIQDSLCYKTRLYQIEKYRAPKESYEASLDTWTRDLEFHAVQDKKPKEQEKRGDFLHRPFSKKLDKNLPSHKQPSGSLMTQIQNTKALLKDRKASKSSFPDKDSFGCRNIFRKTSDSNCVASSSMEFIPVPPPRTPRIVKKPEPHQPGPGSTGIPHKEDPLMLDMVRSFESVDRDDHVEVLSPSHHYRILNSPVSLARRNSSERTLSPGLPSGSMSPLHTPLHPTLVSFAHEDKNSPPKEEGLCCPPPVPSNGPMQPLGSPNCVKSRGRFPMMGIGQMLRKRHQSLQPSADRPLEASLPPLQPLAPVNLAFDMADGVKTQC
Sequence of Cyclin-dependent kinase 8 (Homo sapiens) (P49336 whole entry, the tested form may be a part): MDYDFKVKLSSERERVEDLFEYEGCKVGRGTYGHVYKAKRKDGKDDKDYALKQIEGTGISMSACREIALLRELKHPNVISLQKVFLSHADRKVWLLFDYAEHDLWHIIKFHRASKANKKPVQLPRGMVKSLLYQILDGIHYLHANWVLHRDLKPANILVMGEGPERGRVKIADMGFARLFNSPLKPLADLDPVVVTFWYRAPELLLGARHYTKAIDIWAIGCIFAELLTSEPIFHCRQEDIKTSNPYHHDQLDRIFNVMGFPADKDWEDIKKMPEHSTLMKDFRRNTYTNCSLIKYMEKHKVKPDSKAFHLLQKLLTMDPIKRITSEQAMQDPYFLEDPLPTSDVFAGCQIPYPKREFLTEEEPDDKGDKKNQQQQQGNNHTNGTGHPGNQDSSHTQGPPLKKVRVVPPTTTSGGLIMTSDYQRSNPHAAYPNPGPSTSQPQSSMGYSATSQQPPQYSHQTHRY

**Q.** With `C=CC(=O)Nc1cc(Nc2ncc(Cl)c(Nc3ccccc3S(=O)(=O)C(C)C)n2)c(OC)cc1N(C)CCN(C)C` as the compound, how does the Activity [1] read?
**A.** 4.3%

**Q.** What about the Activity [2] of the same compound?
**A.** 39%

**Q.** What about the Activity [3] of the same compound?
**A.** 84%

**Q.** What about the Activity [4] of the same compound?
**A.** 17%

**Q.** What about the Activity [5] of the same compound?
**A.** 48%

**Q.** And the Activity [6]?
**A.** 1.3%

**Q.** And the Activity [7]?
**A.** 67%

**Q.** And the Activity [8]?
**A.** 67%

**Q.** And the Activity [9]?
**A.** 100%

**Q.** And the concentration at 2 h [10]?
**A.** 150 nM

**Q.** And the Activity [11]?
**A.** 100%

**Q.** What about the Activity [12] of the same compound?
**A.** 87%

**Q.** And the IC50 (Activated CDC42 kinase 1)?
**A.** 13 nM

**Q.** What about the Activity [13] of the same compound?
**A.** 70%

**Q.** And the Activity [14]?
**A.** 100%

**Q.** And the Activity [15]?
**A.** 50%

**Q.** And the Activity [16]?
**A.** 70%

**Q.** What about the Activity [17] of the same compound?
**A.** 90%

**Q.** And the Activity [18]?
**A.** 99%

**Q.** And the Activity [19]?
**A.** 88%

**Q.** And the Activity [20]?
**A.** 99%

**Q.** And the Activity [21]?
**A.** 72%

**Q.** What about the Activity [22] of the same compound?
**A.** 0.45%

**Q.** What about the Activity [23] of the same compound?
**A.** 37%
